Measurements from ChEMBL document CHEMBL4184306 (Bioorg Med Chem Lett, 2018).
Values after ≈ are worked out from the molar mass of the structure shown.

Legend:
OVCAR-8 = assay: Growth inhibition of human OVCAR8 cells after 72 hrs by SRB assay; type: functional, cell-based; conditions: OVCAR-8, 72 h
[1] = Growth inhibition of SV-40 immortalized human ovarian epithelial cells after 72 hrs by SRB assay
A2780 (human) = assay: Selectivity index, ratio of IC50 for SV-40 immortalized human ovarian epithelial cells to IC50 for human A2780 cells
Plasmodium falciparum [2] = assay: Antiplasmodial activity against Plasmodium falciparum Dd2 by SYBR Green I fluorescence assay; type: functional, organism-based
[3] = Growth inhibition of human A2780cis cells after 72 hrs by SRB assay; type: functional, cell-based
A2780 [4] = assay: Growth inhibition of human A2780 cells after 72 hrs by SRB assay; type: functional, cell-based; conditions: A2780, 72 h
[5] = Aqueous solubility of the compound in phosphate buffer at pH 7.4 measured after 24 hrs by HPLC method; type: physicochemical
Outline: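 Measured in phosphate buffer at pH 7.4 and 37 °C, with the dissolved compound quantified by high-performance liquid chromatography.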

[6] = Growth inhibition of SV-40 immortalized human ovarian epithelial cells after 48 hrs by MTT assay
Plasmodium falciparum [7] = assay: Antiplasmodial activity against chloroquine sensitive Plasmodium falciparum FCR-3/Gambia assessed as [3H]hypoxanthine incorporation after 72 hrs; type: functional, organism-based
[8] = Growth inhibition of human A2780cis cells after 72 hrs by MTT assay; type: functional, cell-based
A2780 [9] = assay: Growth inhibition of human A2780 cells after 48 hrs by MTT assay; type: functional, cell-based; conditions: A2780, 48 h
Plasmodium falciparum [10] = assay: Antiplasmodial activity against chloroquine and artemisinin sensitive Plasmodium falciparum FCR-3/Gambia after 72 hrs; type: functional, organism-based

| IC50 (OVCAR-8) | IC50 (Plasmodium falciparum [2]) | IC50 (A2780 [4]) | solubility at 24 h [5] | IC50 (Plasmodium falciparum [7]) | IC50 (A2780 [9]) | Structure (SMILES) | IC50 [1] | selectivity ratio (A2780 (human)) | IC50 [3] | IC50 [6] | IC50 [8] | IC50 (Plasmodium falciparum [10]) |
| --- | --- | --- | --- | --- | --- | --- | --- | --- | --- | --- | --- | --- |
| 5.2 µM | 10.4 µM | 3.2 µM | 5040 µg/mL (≈ 37 mM) |  |  | CC1=CC(=O)C=C(C)C1=O | 5.3 µM | 1.7 | 2.9 µM |  |  |  |
| 13.5 µM | 19.7 µM | 7.5 µM |  |  |  | CC1=CC(=O)C(C(C)(C)C)=CC1=O | 55.8 µM | 7.5 | 7.9 µM |  |  |  |
| 35.1 µM | 19.3 µM | 19.9 µM |  |  |  | CC1=C(N)C(=O)C(C(C)C)=CC1=O | 139 µM | 7.1 | 19.3 µM |  |  |  |
| 37.4 µM | 29.5 µM | 24.6 µM |  |  |  | CC(C)(C)C1=CC(=O)C=C(C(C)(C)C)C1=O | 51.5 µM |  | 31.1 µM |  |  |  |
| 51.2 µM | 4.2 µM | 34 µM |  |  |  | CC(C)(C)C1=CC(=O)C(C(C)(C)C)=CC1=O | 117 µM |  | 42.5 µM |  |  |  |
| 32 µM | 100 µM | 15 µM |  |  |  | CC1=CC(=O)C(Nc2ccc(F)cc2)=CC1=O | 20.2 µM | 1.3 | 21.8 µM |  |  |  |
| 5.6 µM | 9.9 µM | 6.2 µM | 8320 µg/mL (≈ 50.4 mM) |  |  | CC1=CC(=O)C(N(C)C)=CC1=O | 7.9 µM | 1.7 | 4.7 µM |  |  |  |
| 8.9 µM | 15.9 µM | 3.1 µM |  |  |  | Cc1cc(O)c(C(C)C)cc1O | 14 µM | 4.5 | 9.8 µM |  |  |  |
| 8.3 µM | 15.4 µM | 3.6 µM |  |  |  | Cc1cc(O)cc(C)c1O | 7.8 µM | 2.1 | 3.6 µM |  |  |  |
| 56.5 µM | 116 µM | 44.2 µM |  |  |  | CC(C)(C)CC(C)(C)C1=CC(=O)C(C(C)(C)CC(C)(C)C)=CC1=O | > 200 µM | > 4.6 | 51.8 µM |  |  |  |
| 12.9 µM | 52.7 µM | 14 µM |  |  |  | CNC1=C(C)C(=O)C=C(C(C)C)C1=O | 36.8 µM | 5 | 7.3 µM |  |  |  |
| 11.6 µM | 25.6 µM | 3.4 µM |  |  |  | Cc1c(O)c(Br)c(C(C)C)c(O)c1Br | 11 µM | 3.2 | 4.8 µM |  |  |  |
| 54.2 µM | 78.8 µM | 36.1 µM |  |  |  | CCC(C)(C)C1=CC(=O)C(C(C)(C)CC)=CC1=O | > 200 µM | > 5 | 48.8 µM |  |  |  |
| 6 µM | 16.2 µM | 4.5 µM |  |  |  | CC1=C(Cl)C(=O)C(C(C)(C)C)=C(Cl)C1=O | 3.1 µM | < 1 | 4.2 µM |  |  |  |
| 12.2 µM | 17.9 µM | 6.4 µM |  |  |  | Cc1cc(O)c(C(C)(C)C)cc1O | 85.6 µM | 13.4 | 11.5 µM |  |  |  |
| 16 µM | 11.1 µM | 12.6 µM |  |  |  | CCNC1=C(C)C(=O)C=C(C(C)C)C1=O | 30.3 µM | 3.1 | 9.6 µM |  |  |  |
| 35.6 µM | 191 µM | 16.7 µM |  |  |  | CC1=C(N(C)C)C(=O)C=CC1=O | 28.2 µM | 1.3 | 20.5 µM |  |  |  |
| 6.2 µM | 134 µM | 5.7 µM |  |  |  | Cc1cc(O)ccc1O [METHYLHYDROQUINONE] | 6.3 µM |  | 4.7 µM |  |  |  |
| 0.01 µM |  | 0.009 µM |  | 0.003 to 0.006 µM | 0.05 µM | CC(=O)O[C@H]1C(=O)[C@@]2(C)[C@H]([C@H](OC(=O)c3ccccc3)[C@]3(O)C[C@H](OC(=O)[C@H](O)[C@@H](NC(=O)c4ccccc4)c4ccccc4)C(C)=C1C3(C)C)[C@]1(OC(C)=O)CO[C@@H]1C[C@@H]2O [PACLITAXEL] |  |  |  | 0.03 µM | 0.003 to 0.004 µM |  |

| Structure (SMILES) | IC50 (OVCAR-8) | IC50 (Plasmodium falciparum [2]) | IC50 (A2780 [4]) | solubility at 24 h [5] | IC50 (Plasmodium falciparum [7]) | IC50 (A2780 [9]) | IC50 [1] | selectivity ratio (A2780 (human)) | IC50 [3] | IC50 [6] | IC50 [8] | IC50 (Plasmodium falciparum [10]) |
| --- | --- | --- | --- | --- | --- | --- | --- | --- | --- | --- | --- | --- |
| CC(C)(C)C1=CC(=O)C=CC1=O | 10 µM | 15.6 µM | 5.7 µM |  |  |  | 10.3 µM | 1.8 | 4.9 µM |  |  |  |
| CC1=CC(=O)C=CC1=O [Cresoquinone] | 13.4 µM |  | 12.1 µM |  |  |  | 6 µM | < 1 | 11.8 µM |  |  |  |
| CC1=C(Br)C(=O)C(C(C)C)=C(Br)C1=O [Dibromothymoquinone] | 3.6 µM | 30 µM | 4.9 µM |  |  |  | 7.3 µM | 1.5 | 5.3 µM |  |  |  |
| CC1=CC(=O)C(C(C)C)=CC1=O [THYMOQUINONE] | 11.6 µM | 25 µM | 7.9 µM | 468 µg/mL (≈ 2.85 mM) |  |  | 17.8 µM |  | 7.8 µM |  |  | 1.2 µM |
